# Assay outcomes from PubChem.
# Apaf1 activ: activators of human Apaf-1 apoptosome | O14727 | Apaf-1 apoptosome caspase-3 activation, DEVD-Rh110 fluorescence; stronger effect = lower value | activity change, negative = activation, % at 20 µM | hit rate 0.31% among 330,000 | AID 489031;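 active = activity change at or below -40% at 20 µM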
# Target sequence (O14727 whole entry, looked up): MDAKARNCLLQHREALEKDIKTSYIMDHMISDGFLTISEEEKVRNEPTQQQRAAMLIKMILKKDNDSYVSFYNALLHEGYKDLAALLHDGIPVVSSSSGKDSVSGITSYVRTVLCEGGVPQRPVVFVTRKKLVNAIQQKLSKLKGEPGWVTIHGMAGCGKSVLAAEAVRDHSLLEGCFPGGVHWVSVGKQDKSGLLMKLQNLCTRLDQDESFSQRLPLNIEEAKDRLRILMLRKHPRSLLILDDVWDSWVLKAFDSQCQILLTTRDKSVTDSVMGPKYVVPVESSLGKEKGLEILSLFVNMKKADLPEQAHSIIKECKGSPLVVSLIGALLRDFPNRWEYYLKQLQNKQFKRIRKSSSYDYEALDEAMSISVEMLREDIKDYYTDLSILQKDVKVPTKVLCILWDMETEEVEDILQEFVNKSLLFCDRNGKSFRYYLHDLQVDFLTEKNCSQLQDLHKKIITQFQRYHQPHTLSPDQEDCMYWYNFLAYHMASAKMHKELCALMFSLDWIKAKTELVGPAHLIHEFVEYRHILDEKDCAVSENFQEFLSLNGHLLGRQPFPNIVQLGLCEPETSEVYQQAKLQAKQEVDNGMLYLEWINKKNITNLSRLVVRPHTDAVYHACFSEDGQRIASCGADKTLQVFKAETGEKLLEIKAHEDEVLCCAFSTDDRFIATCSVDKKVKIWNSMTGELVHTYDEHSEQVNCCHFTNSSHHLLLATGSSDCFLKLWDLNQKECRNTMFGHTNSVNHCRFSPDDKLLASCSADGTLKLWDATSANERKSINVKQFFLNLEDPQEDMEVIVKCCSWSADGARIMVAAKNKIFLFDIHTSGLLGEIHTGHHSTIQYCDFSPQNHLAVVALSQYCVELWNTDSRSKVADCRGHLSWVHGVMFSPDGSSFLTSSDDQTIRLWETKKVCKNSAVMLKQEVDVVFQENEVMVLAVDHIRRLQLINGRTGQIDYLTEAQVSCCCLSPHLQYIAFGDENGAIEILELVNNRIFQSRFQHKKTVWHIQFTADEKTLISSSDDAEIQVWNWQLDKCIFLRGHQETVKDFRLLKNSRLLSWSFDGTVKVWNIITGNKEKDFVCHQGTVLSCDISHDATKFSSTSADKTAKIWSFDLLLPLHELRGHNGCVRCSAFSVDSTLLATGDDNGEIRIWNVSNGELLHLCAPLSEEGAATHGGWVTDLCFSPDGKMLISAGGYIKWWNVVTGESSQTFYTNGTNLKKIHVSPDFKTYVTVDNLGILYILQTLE
#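 System: Reconstituted apoptosome of Apaf-1, cytochrome c, caspase-9, procaspase-3 | Reagent: dATP, cytochrome c, and (Z-DEVD)2-Rh110 caspase-3 substrate | Times: 30 min compound preincubation and 50 min reaction, both room temperature | Detection: Caspase-3-released Rh110 fluorescence, 540 nm emission, 480 nm excitation | Measure: Caspase-3 activity via Apaf-1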
# Rh110 act interf: interferes with Rh110 fluorescence, flagging false Apaf-1 activators | shares compounds with Apaf1 activ | Rh110 fluorescence interference, quenched caspase reaction, Ex480/Em540 | fluorescence interference (activity change), % at 20 µM, hits read low | 980 tested, under 10 active | AID 504616;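 active = mean activity change at or below -40% when tested at 20 µM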
# Apaf-1 act conf2: Apaf-1 (human) activation, single-dose confirmed; reconstituted apoptosome caspase-3 activity, DEVD-Rh110 fluorescence; stronger effect = lower value; shares compounds with Apaf1 activ; activity change, negative = activation, % at 20 µM; hit rate 5% among 980;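 active = mean activity change at or below -40%, meaning activation of 40% or more, at 20 µM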
# * hit, by the source's call; / = no result shown. The list is a sample of the results.
SMILES,Apaf1 activ,Rh110 act interf,Apaf-1 act conf2
CNC(=S)N/N=C(\C)c1ccc(C)c(C)c1,-246*,2,6
O=C(NCCCn1ccnc1)C1c2ccccc2Oc2ccccc21,-417*,-3,8
CCCCNc1c(-c2ccc(SC(C)CC)cc2)nc2cnccn12 (stereo not drawn),60,/,/
Cc1cccc(NC(=O)c2ccccc2OCC(=O)N2CCOCC2)c1C,-546*,20,14
C[C@H](CO)N1C[C@H](C)[C@@H](CN(C)Cc2ccc(Cl)c(Cl)c2)Oc2c(NC(=O)Cc3ccccc3)cccc2C1=O,44,/,/
O=C(O)c1ccc(N2C(=O)/C(=C/c3ccc(-c4ccc([N+](=O)[O-])cc4)o3)C=C2c2ccccc2)cc1,52,/,/
N#Cc1c(N)n(-c2ccccc2N)c2nc3ccccc3nc12,69,/,/
C#CCOCCOCCOCCNc1nc(N2CCN(C(=O)[C@H](CCCCN)n3cc([C@@H](N)CO)nn3)CC2)nc(N2CCN(C(=O)[C@H](Cc3cc4ccccc4[nH]3)n3cc([C@@H](N)Cc4ccc(O)cc4)nn3)CC2)n1,55,/,/
Cc1nn(CC(=O)N2CCc3ccccc32)c(C)c1S(=O)(=O)NC(C)(C)C,-57*,17,10
COc1ccc2nc(C)cc(N/N=C/c3ccccc3)c2c1,50,/,/
N=c1n(CC(=O)c2ccc(Br)s2)c2ccccc2n1Cc1ccccc1,42,/,/
Cn1c(C(=O)NCCN2CCCCCC2)cc2c(=O)n(C)c3ccccc3c21,43,/,/
O=C(NCCCn1ccnc1)c1cc(Cl)cc(Cl)c1,-106*,-38,7
N#Cc1c(N)n(CCc2ccc(F)cc2)c2nc3ccccc3nc12,82,/,/
O=C(c1cccc(S(=O)(=O)NCc2ccccc2)c1)N1CCN(c2cccc(C(F)(F)F)c2)CC1,44,/,/
Cn1c(Cc2ccccc2)n[nH]c1=S,42,/,/
C[C@@H]1CN([C@@H](C)CO)C(=O)c2cc(NC(=O)Nc3ccc(F)cc3)ccc2O[C@@H]1CN(C)Cc1ccc(Oc2ccccc2)cc1,42,/,/
CN1CCN(S(=O)(=O)c2ccc(SCCOc3ccc(Cl)cc3)nc2)CC1,51,/,/
CCCCn1c(NC(C)=O)c(C#N)c2nc3ccccc3nc21,84,/,/
OCCN1CCN(CC/C=C2/c3ccccc3Sc3ccc(C(F)(F)F)cc32)CC1,58,/,/
O=[N+]([O-])c1cccc(C2(O)COc3ccccc3O2)c1 (stereo not drawn),-83*,5,11
COc1ccc2ccccc2c1C1CC(=O)N2CN(C)CSC2=C1C#N (stereo not drawn),71,/,/
Cc1[nH]n(-c2ccccc2)c(=O)c1C(C[N+](=O)[O-])c1ccc(Br)cc1 (stereo not drawn),87,/,/
COc1ccc(Cn2c(N)c(C#N)c3nc4ccccc4nc32)cc1,50,/,/
CC1=NN(Cc2ccccc2)C(=O)C1,65,/,/
SMILES,Apaf1 activ,Rh110 act interf,Apaf-1 act conf2
Cc1cccc(OCCCC(=O)NNC(=O)CCN2CCN(c3ccccc3)CC2)c1,-630*,-2,12
OC(COc1c(Cl)cc(Cl)cc1Cl)CN1CCCCC1 (stereo not drawn),-88*,0,15
O=C1C=C(N2CCCCC2)c2ccccc2C1=O,98,/,/
Clc1ccc(-c2ccc(CNCC3CCCO3)o2)cc1 (stereo not drawn),-131*,5,3
O=C(NCCCCCCNC(=O)OC1CCS(=O)(=O)C1)OC1CCS(=O)(=O)C1 (stereo not drawn),-48*,8,4
C#CCOCCOCCOCCNc1nc(N2CCN(C(=O)[C@H]([C@@H](C)CC)n3cc([C@@H](N)CO)nn3)CC2)nc(N2CCN(C(=O)[C@H](Cc3cc4ccccc4[nH]3)n3cc([C@@H](N)C(C)CC)nn3)CC2)n1 (stereo partly drawn),48,/,/
C#CCOCCOCCOCCNc1nc(N2CCN(C(=O)CCCCCCCCCCNC(=O)[C@H]([C@@H](C)CC)n3cc(CCCCCN)nn3)CC2)nc(N2CCN(C(=O)CCCCCCCCCCNC(=O)[C@@H]([C@H](C)O)n3cc(C)nn3)CC2)n1,50,/,/
COC(=O)C1=C(C)N(Cc2ccccc2)C(=NCc2cccc(C(F)(F)F)c2)N[C@H]1c1cccc(C(F)(F)F)c1,74,/,/
C#CCOCCOCCOCCNc1nc(N2CCN(C(=O)[C@H](Cc3cc4ccccc4[nH]3)n3cc([C@@H](N)CC(C)C)nn3)CC2)nc(N2CCN(C(=O)[C@H](Cc3cc4ccccc4[nH]3)n3cc([C@@H](N)CC(C)C)nn3)CC2)n1,71,/,/
Cn1c(=O)c2[nH]c(=O)cnc2n(C)c1=S,56,/,/
CC[C@H](C)Cc1cn([C@@H](CCCCN)C(=O)NCCCCCCCCCCC(=O)N2CCNCC2)nn1,46,/,/
S=C(NCCc1ccc(Cl)cc1)NCc1ccco1,-154*,3,15
COc1cccc(C(c2c(C)[nH]n(-c3ccccc3)c2=O)c2c(C)[nH]n(-c3ccccc3)c2=O)c1OC,97,/,/
COc1ccc(CNC[C@@H](CCCCN(C)Cc2ccc(OC)cc2)N2C[C@H](c3ccccc3)N(CCc3ccc(Cl)c(Cl)c3)C(=O)C2=O)cc1,49,/,/
CCCCCCCCCCCCOC(=O)C[N+](C)(C)C,46,/,/
COc1cc(NC(=O)CN2C(=O)NC3(CCOc4ccccc43)C2=O)cc(OC)c1 (stereo not drawn),59,/,/
O=C(NC1CC1)c1cc2ccccc2o1,-363*,1,-1
COC1=C(N)C(=O)c2nc(-c3nc(C(=O)O)c(C)c(-c4ccc(OC)c(OC)c4O)c3N)ccc2C1=O,84,/,/
CCC(C)(C)c1ccc(OCCCC[n+]2cccc(C)c2C)c(C(C)(C)CC)c1,69,/,/
